Measurements: ChEMBL document CHEMBL2439964, “Identification of a series of 1,3,4-trisubstituted pyrazoles as novel hepatitis C virus entry inhibitors” (Bioorg Med Chem Lett, 2013)

Assays:
[1] = Cytotoxicity against human HuH7 cells; assay type: cell-based, Huh-7
In short: (§1)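 Naïve Huh-7 cells in 384-well plates were given serially diluted compound, then infected with cell culture-derived HCV (HCVcc) at MOI 1. Live cells were analysed 72 h post-infection. EC50 came from 10-point dose-response in duplicate with quadruplicate measurements, or 5-point in duplicate for one series. CC50 came from automated per-well cell counts. SI = CC50/EC50.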

[2] = system: Hepatitis C virus; experiment: Antiviral activity against cell culture derived HCV infected in human HuH7 cells assessed as inhibition of viral replication after 72 hrs; assay type: functional, organism-based, Hepacivirus hominis; settings: Huh-7, 72 h; in short: as §1
[3] = Selectivity index, ratio of CC50 for human HuH7 cells to EC50 for cell culture derived HCV; parameters: species or system Huh-7; in short: as §1

Row | SMILES | EC50 [2] | CC50 [1] | Ratio CC50/EC50 [3]
1 | CN1CCN(CCNCc2cn(-c3ccc(F)cc3F)nc2-c2ccccc2)CC1 | 1.6 µM | > 20 µM | >13
2 | Cc1ccccc1-c1nn(-c2ccc(F)cc2F)cc1CNCCN1CCOCC1 | > 20 µM | > 20 µM | –
3 | CN1CCN(CCNCc2cn(-c3ccc(F)cc3F)nc2-c2ccccc2Cl)CC1 | 3.3 µM | > 20 µM | >6.1
4 | CN1CCN(CCNCc2cn(-c3ccc(C(F)(F)F)cc3)nc2-c2ccc(OC(F)(F)F)cc2)CC1 | 0.44 µM | 3 µM | 6.9
5 | COC(=O)c1ccc(-c2nn(-c3ccc(F)cc3F)cc2CNCCN2CCN(C)CC2)cc1 | 3.8 µM | > 20 µM | >5.3
6 | CN1CCN(CCNCc2cn(-c3ccc(F)cc3F)nc2-c2ccc(S(=O)(=O)N(C)C)cc2)CC1 | 1.8 µM | > 20 µM | >11
7 | Cc1ccccc1-c1nn(C(C)C)cc1CNCCN1CCN(C)CC1 | > 20 µM | > 20 µM | –
8 | CCCN1CCC(CNCc2cn(-c3ccc([N+](=O)[O-])cc3)nc2-c2ccc(OC(F)(F)F)cc2)CC1 | 0.6 µM | 18 µM | 30
9 | Cc1ccccc1-c1nn(-c2ccc(F)cc2F)cc1CNCCN1CCN(C)CC1 | 2.8 µM | > 20 µM | >7.2
10 | CN1CCN(CCNCc2cn(-c3ccc([N+](=O)[O-])cc3)nc2-c2ccc(OC(F)(F)F)cc2)CC1 | 0.4 µM | 4.4 µM | 11
11 | CN1CCN(CCCNCc2cn(-c3ccc([N+](=O)[O-])cc3)nc2-c2ccc(Cl)cc2)CC1 | 0.13 µM | 3.7 µM | 28
12 | CCCN1CCC(CNCc2cn(-c3ccc([N+](=O)[O-])cc3)nc2-c2ccc(Cl)cc2)CC1 | 0.3 µM | 11 µM | 37
13 | CN1CCN(CCNCc2cn(-c3ccc(C(F)(F)F)cc3)nc2-c2ccc(C(F)(F)F)cc2)CC1 | 0.49 µM | 1.5 µM | 3.1
14 | CN1CCN(CCNCc2cn(-c3ccc(C(F)(F)F)cc3)nc2-c2ccc(Cl)cc2)CC1 | 0.36 µM | 3 µM | 8.4
15 | CN1CCN(CCNC(=O)c2cn(-c3ccc(F)cc3F)nc2-c2ccccc2Cl)CC1 | > 20 µM | > 20 µM | –
16 | Cc1ccc(-n2cc(CNCCN3CCN(C)CC3)c(-c3ccccc3C)n2)c(C)c1 | 2.4 µM | > 20 µM | >8.3
17 | Cc1ccccc1-c1nn(-c2cccc(Cl)c2)cc1CNCCN1CCN(C)CC1 | 1 µM | 16 µM | 16
18 | CN1CCN(CCNCc2cn(-c3ccc([N+](=O)[O-])cc3)nc2-c2ccc(Cl)cc2)CC1 | 0.29 µM | 5 µM | 17
19 | Cc1ccccc1-c1nn(-c2ccc(N)cc2)cc1CNCCN1CCN(C)CC1 | 10 µM | > 20 µM | >2
20 | CCOC(=O)Cn1cc(CNCCN2CCN(C)CC2)c(-c2ccccc2C)n1 | > 20 µM | > 20 µM | –

Row | SMILES | EC50 [2] | CC50 [1] | Ratio CC50/EC50 [3]
21 | Cc1cccc(-c2nn(-c3ccc(F)cc3F)cc2CNCCN2CCN(C)CC2)c1 | 1.7 µM | > 20 µM | >12
22 | CN1CCN(CCCNCc2cn(-c3ccc([N+](=O)[O-])cc3)nc2-c2ccc(OC(F)(F)F)cc2)CC1 | 0.34 µM | 1.6 µM | 4.6
23 | CN1CCN(CCNCc2cn(-c3ccc(F)cc3F)nc2Cc2ccccc2)CC1 | 16 µM | > 20 µM | >1.3
24 | CN1CCN(CCCNCc2cn(-c3ccc([N+](=O)[O-])cc3)nc2-c2ccc(C(F)(F)F)cc2)CC1 | 0.12 µM | 4.9 µM | 41
25 | Cc1c(CNCCN2CCN(C)CC2)c(-c2ccccc2)nn1-c1ccc(F)cc1 | 8.5 µM | > 20 µM | –
26 | Cc1ccccc1-c1nn(-c2ccc(Cl)cc2)cc1CNCCN1CCN(C)CC1 | 0.65 µM | 17 µM | 26
27 | Cc1ccccc1-c1nn(-c2ccc(F)cc2F)cc1CN1CCN(C(C)C)CC1 | > 20 µM | > 20 µM | –
28 | Cc1ccccc1-c1nn(-c2cccc(C(F)(F)F)c2)cc1CNCCN1CCN(C)CC1 | 0.91 µM | 18 µM | 20
29 | CCCN1CCC(CNCc2cn(-c3ccc(C(F)(F)F)cc3)nc2-c2ccc(OC(F)(F)F)cc2)CC1 | 0.41 µM | 2.2 µM | 5.3
30 | Cc1ccccc1-c1nn(-c2ccc(F)c(F)c2)cc1CNCCN1CCN(C)CC1 | 2.6 µM | > 20 µM | >7.7
31 | CN1CCN(CCNCc2cn(-c3ccc(F)cc3F)nc2-c2ccc(C(F)(F)F)cc2)CC1 | 0.54 µM | 20 µM | 37
32 | Cc1ccccc1-c1nn(-c2ccc(OC(F)(F)F)cc2)cc1CNCCN1CCN(C)CC1 | 0.9 µM | 17 µM | 19
33 | Cc1ccccc1-c1nn(-c2ccc([N+](=O)[O-])cc2)cc1CNCCN1CCN(C)CC1 | 0.49 µM | > 20 µM | >41
34 | Cc1ccccc1-c1nn(-c2ccc(F)cc2F)cc1CNCCCN1CCN(C)CC1 | 2.2 µM | > 20 µM | >9
35 | CN1CCN(CCCNCc2cn(-c3ccc(C(F)(F)F)cc3)nc2-c2ccc(OC(F)(F)F)cc2)CC1 | 0.75 µM | 2.3 µM | 3.1
36 | CCN(CC)CCCNCc1cn(-c2ccc(F)cc2F)nc1-c1ccccc1C | 4.3 µM | > 20 µM | >4.6
37 | CN1CCN(CCNCc2cn(-c3ccc(F)cc3F)nc2C2CCCCC2)CC1 | 1.2 µM | > 20 µM | >17
38 | CCCCCNCc1cn(-c2ccc(F)cc2F)nc1-c1ccccc1C | 18 µM | 17 µM | 1
39 | CN1CCN(CCNCc2cn(-c3ccc([N+](=O)[O-])cc3)nc2-c2ccc(C(F)(F)F)cc2)CC1 | 0.11 µM | 3.2 µM | 29
40 | Cc1ccccc1CNc1nn(-c2ccc(F)cc2F)cc1CNCCN1CCN(C)CC1 | 4.3 µM | > 20 µM | >4.7

Now from value to compound, other results behind:

Row | EC50 [2] | SMILES | CC50 [1] | Ratio CC50/EC50 [3]
41 | 2.1 µM | COc1ccc(-c2nn(-c3ccc(F)cc3F)cc2CNCCN2CCN(C)CC2)cc1 | > 20 µM | >9.5
42 | 0.46 µM | Cc1ccccc1-c1nn(-c2ccc(C(F)(F)F)cc2)cc1CNCCN1CCN(C)CC1 | 11 µM | 24
43 | 13 µM | CN1CCN(CCNCc2cc(-c3ccccc3)nn2-c2ccc(F)cc2)CC1 | > 20 µM | –
44 | 0.81 µM | Cc1ccc(-c2nn(-c3ccc(F)cc3F)cc2CNCCN2CCN(C)CC2)cc1 | > 20 µM | >25
45 | > 20 µM | Cc1ccccc1-c1nn(-c2ccc(F)cc2F)cc1CNCCCCO | > 20 µM | –
46 | 3.7 µM | Cc1ccccc1-c1nn(-c2ccc(F)cc2)cc1CNCCN1CCN(C)CC1 | > 20 µM | >5.4
47 | > 20 µM | Cc1ccccc1-c1nn(-c2ccc(F)cc2F)cc1CN1CCN(c2ccccc2)CC1 | > 20 µM | –
48 | > 20 µM | Cc1ccccc1-c1nn(-c2ccc(F)cc2F)cc1CNCCN(C)C | > 20 µM | –
49 | 11 µM | CN1CCN(CCNCc2cn(-c3ccc(F)cc3F)nc2C(C)(C)C)CC1 | > 20 µM | >1.8
50 | 3.2 µM | CN1CCN(CCNCc2cn(-c3ccc(F)cc3F)nc2-c2cccc(N(C)C)c2)CC1 | > 20 µM | >6.3
51 | 0.67 µM | CSc1ccc(-n2cc(CNCCN3CCN(C)CC3)c(-c3ccccc3C)n2)cc1 | 17 µM | 25
52 | > 20 µM | Cc1ccccc1-c1nn(-c2ccc(F)cc2F)cc1CNC1CCN(S(C)(=O)=O)CC1 | > 20 µM | –
53 | 2.3 µM | CCCN1CCC(CNCc2cn(-c3ccc(F)cc3F)nc2-c2ccccc2C)CC1 | > 20 µM | >8.8
54 | 3 µM | COCCN1CCC(CNCc2cn(-c3ccc(F)cc3F)nc2-c2ccccc2C)CC1 | > 20 µM | >6.7
55 | 0.36 µM | CN1CCN(CCCNCc2cn(-c3ccc(C(F)(F)F)cc3)nc2-c2ccc(Cl)cc2)CC1 | 2.5 µM | 6.9
56 | 0.58 µM | CN1CCN(CCNCc2cn(-c3ccc(F)cc3F)nc2-c2cccc(Cl)c2)CC1 | 15 µM | 26
57 | 0.38 µM | CN1CCN(CCCNCc2cn(-c3ccc(C(F)(F)F)cc3)nc2-c2ccc(C(F)(F)F)cc2)CC1 | 2 µM | 5.3
58 | 7.5 µM | Cc1ccccc1-c1nn(-c2ccc(F)cc2F)cc1CN1CCC(N2CCCCC2)CC1 | > 20 µM | >2.7
59 | 20 µM | Cc1ccccc1-c1nn(-c2ccc(F)cc2F)cc1CNCCN1CCCCC1 | > 20 µM | >1
60 | 0.33 µM | CCCN1CCC(CNCc2cn(-c3ccc(C(F)(F)F)cc3)nc2-c2ccc(C(F)(F)F)cc2)CC1 | 1.2 µM | 3.6
61 | > 20 µM | Cc1ccccc1-c1nn(-c2ccc(F)cc2F)cc1CNCc1ccncc1 | > 20 µM | –
62 | 3.8 µM | Cc1ccccc1-c1nn(-c2ccccc2Cl)cc1CNCCN1CCN(C)CC1 | > 20 µM | >5.3
63 | 7.5 µM | Cc1ccccc1-c1nn(Cc2ccccc2)cc1CNCCN1CCN(C)CC1 | > 20 µM | >2.3
64 | 10 µM | Cc1ccccc1-c1nn(Cc2ccc(F)cc2)cc1CNCCN1CCN(C)CC1 | > 20 µM | >2
65 | 1.3 µM | CN1CCN(CCNCc2cn(-c3ccc(F)cc3F)nc2-c2ccc(N(C)C)cc2)CC1 | > 20 µM | >15
